This is an account of results in ChEMBL document CHEMBL1136818, “The development of new triazole based inhibitors of tumor necrosis factor-alpha (TNF-alpha) production” (Bioorg Med Chem Lett, 2003).

The subject of data set [1] is THP-1. The data set is described as follows: Inhibitory activity against TNF-alpha production using lipopolysaccharide stimulated human monocytic cells. The format is functional, cell-based. Put shortly: (§1)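 THP-1 human monocytic cells (2.0 × 10^5/well), in duplicate cultures, preincubated 15 min with or without inhibitor at various concentrations, then stimulated with LPS 2 μg/mL. TNF-α released measured by ELISA 4 h after stimulation; cell viability after the 4 h incubation checked by MTS assay. Standard deviation typically ±30% of the mean or less.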

The test system of data set [2] is THP-1. The data set is described as follows: Inhibitory activity against TNF-alpha production using lipopolysaccharide (LPS) stimulated human monocytic cells (THP-1); NA: Not active. Type of data set: functional, cell-based. Put shortly:
as §1

Data set [3] can be described thus: Oral bioavailability in the rat was determined. The format is ADME, organism-based. As to conditions: in vivo; call rule not given here.
The nature of data set [4]: Clearance was determined. Type of data set: ADME, organism-based. To be noted: rat, in vivo.
The nature of data set [5]: Half life period was determined. The format is ADME, organism-based. As to conditions: rat, in vivo.

Structures are written as SMILES. pIC50: −log10 of the molar value. “And” between values parts separate entries of the source, which are not always exact repeats. Identical values can stand only once. A value given as a limit tells only on which side of the number the result lay.

The term pIC50 denotes the negative decadic logarithm of the IC50, by convention in mol/L. High values mean a low IC50, low ones a high IC50. For the compound `CCOCn1nnc(-c2ccnc(Oc3cccc(NC(C)=O)c3)n2)c1-c1ccc(F)cc1`, in data set [1] (Homo sapiens, THP-1), the pIC50 is 6.72.

On to `CCOCn1nnc(-c2ccc(F)cc2)c1-c1ccncc1`, for which the IC50 result in data set [2] is recorded as “Not Active”.

Turning to `CCOCn1nnc(-c2ccc(F)cc2)c1-c1ccnc(N[C@@H](C)c2ccccc2)n1`, in data set [1] (Homo sapiens, THP-1), the pIC50 is 7.27.

For the compound `Fc1ccc(-c2[nH]nnc2-c2ccncc2)cc1`, in data set [1] (Homo sapiens, THP-1), the pIC50 is 7.90.

The term bioavailability denotes dose-corrected exposure relative to a reference, in per cent. As a reminder, the clearance is the rate of elimination divided by the concentration. Lower therefore signals inefficient removal. As usually defined, the half-life is how long it takes for the measured level to halve. As to `CCOCn1nnc(-c2ccc(F)cc2)c1-c1ccnc(Oc2cccc(NC(C)=O)c2)n1`, the pIC50 in data set [1] (Homo sapiens, THP-1) is 8.10. The compound also returned a bioavailability in data set [3] of 56%. The compound also showed a clearance in data set [4] of 36.5 mL/min/kg. In data set [5], this compound had a half-life of 2.2 h.

For `COc1ccc(-n2nc(-c3ccncc3)c(-c3ccc(F)cc3)n2)cc1OC`, the pIC50 in data set [1] (Homo sapiens, THP-1) is 6.13.

The compound `CCOCn1nnc(-c2ccnc(N[C@H](C)c3ccccc3)n2)c1-c1ccc(F)cc1` gave a pIC50 in data set [1] (Homo sapiens, THP-1) of 5.80.

In data set [1] (Homo sapiens, THP-1), `CCOCn1nnc(-c2ccc(F)cc2)c1-c1ccnc(Oc2ccccc2)n1` had a pIC50 of 7.13.

In data set [1] (Homo sapiens, THP-1), `CCOCn1nnc(-c2ccnc(NCc3ccccc3)n2)c1-c1ccc(F)cc1` showed a negative-log IC50 (pIC50) of 6.25.

For the compound `COc1ccc(C(=O)n2nc(-c3ccncc3)c(-c3ccc(F)cc3)n2)cc1`, in data set [1] (Homo sapiens, THP-1), the pIC50 is 5.48.

As for `CCOCn1nnc(-c2ccc(F)cc2)c1-c1ccnc(N[C@H](C)c2ccccc2)n1`, in data set [1] (Homo sapiens, THP-1), the negative-log IC50 (pIC50) is 7.34.

With `CCOC(=O)n1nc(-c2ccncc2)c(-c2ccc(F)cc2)n1`, the pIC50 in data set [1] (Homo sapiens, THP-1) was 5.42.

Compound `CCOCn1nc(-c2ccncc2)c(-c2ccc(F)cc2)n1` showed a negative-log IC50 (pIC50) in data set [1] (thp-1) of 6.31.

Compound `COCCn1nc(-c2ccncc2)c(-c2ccc(F)cc2)n1` had a negative logarithm of the IC50 (pIC50) in data set [1] (Homo sapiens, THP-1) of 5.43.

With `CN(C(=O)n1nc(-c2ccncc2)c(-c2ccc(F)cc2)n1)c1ccccc1`, in data set [1] (Homo sapiens, THP-1), the pIC50 was 5.72.

Take `COCn1nc(-c2ccncc2)c(-c2ccc(F)cc2)n1`: the pIC50 in data set [1] (Homo sapiens, THP-1) is 5.12.

On to `CCOCn1nc(-c2ccc(F)cc2)c(-c2ccnc(Oc3ccccc3)n2)n1`, for which the pIC50 in data set [1] (Homo sapiens, THP-1) was 5.40.

In the case of `CCOCn1nnc(-c2ccc(F)cc2)c1-c1ccnc(NCc2ccccc2)n1`, in data set [1] (Homo sapiens, THP-1), the negative logarithm of the IC50 (pIC50) was 7.00.

The compound `COc1ccc(-n2nc(-c3ccncc3)c(-c3ccc(F)cc3)n2)cc1` showed a negative-log IC50 (pIC50) in data set [1] (Homo sapiens, THP-1) of 5.88.

`O=C(Nc1ccccc1)n1nc(-c2ccncc2)c(-c2ccc(F)cc2)n1`: the pIC50 in data set [1] (Homo sapiens, THP-1) is less than 5.00.

In the case of `C[S+]([O-])c1ccc(-c2nc(-c3ccc(F)cc3)c(-c3ccncc3)[nH]2)cc1` (centres undefined) [SB-203580], the negative-log IC50 (pIC50) in data set [1] (Homo sapiens, THP-1) is 7.14.

The compound `CCOCn1nnc(-c2ccncc2)c1-c1ccc(F)cc1` showed a negative-log IC50 (pIC50) in data set [1] (Homo sapiens, THP-1) of 6.31.

Turning to `CCOCn1nnc(-c2ccnc(N[C@@H](C)c3ccccc3)n2)c1-c1ccc(F)cc1`, the pIC50 in data set [1] (Homo sapiens, THP-1) is 6.51.

The compound `COc1ccc(S(=O)(=O)n2nc(-c3ccncc3)c(-c3ccc(F)cc3)n2)cc1` gave a pIC50 in data set [1] (Homo sapiens, THP-1) of 5.32.

In the case of `CCOCn1nnc(-c2ccnc(Oc3ccccc3)n2)c1-c1ccc(F)cc1`, in data set [1] (thp-1), the negative-log IC50 (pIC50) was 6.21 and 6.79.

`Fc1ccc(-c2nn(C(=S)Sc3ccccc3)nc2-c2ccncc2)cc1` showed a negative logarithm of the IC50 (pIC50) in data set [1] (Homo sapiens, THP-1) of 5.43.
